From ChEMBL document CHEMBL1126065, “Synthesis and antiallergic activity of 11-(aminoalkylidene)-6,11-dihydrodibenz[b,e]oxepin derivatives” (J Med Chem, 1992)

Tests used:
[1] = tested on: Cavia porcellus; test: The compound was tested in vivo for the inhibition of IgG1-mediated bronchoconstriction in guinea pig at 0.03 mg/kg administered perorally; assay type: functional; conditions: route oral; for ED50: read-out: ID50 (the source's name)
Method in brief: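 Male Hartley guinea pigs, 8–12 per group, were passively sensitized ip with 1 mL IgG-like anti-ovalbumin antiserum. After 24 h they were urethane-anesthetized, ventilated and given gallamine. Compound was given orally 1 h before ovalbumin challenge (5 mg/kg iv). Konzett–Rössler overflow was read as % inhibition versus controls at 5 min after challenge.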

[2] = target: T1, Histamine H1 receptor (Cavia porcellus, UniProt P31389); test: Binding affinity for histamine H1 receptor from guinea pig cerebellum, using [3H]pyrilamine as radioligand at 0.1 uM; assay type: tissue-based
T1 sequence (P31389 whole entry): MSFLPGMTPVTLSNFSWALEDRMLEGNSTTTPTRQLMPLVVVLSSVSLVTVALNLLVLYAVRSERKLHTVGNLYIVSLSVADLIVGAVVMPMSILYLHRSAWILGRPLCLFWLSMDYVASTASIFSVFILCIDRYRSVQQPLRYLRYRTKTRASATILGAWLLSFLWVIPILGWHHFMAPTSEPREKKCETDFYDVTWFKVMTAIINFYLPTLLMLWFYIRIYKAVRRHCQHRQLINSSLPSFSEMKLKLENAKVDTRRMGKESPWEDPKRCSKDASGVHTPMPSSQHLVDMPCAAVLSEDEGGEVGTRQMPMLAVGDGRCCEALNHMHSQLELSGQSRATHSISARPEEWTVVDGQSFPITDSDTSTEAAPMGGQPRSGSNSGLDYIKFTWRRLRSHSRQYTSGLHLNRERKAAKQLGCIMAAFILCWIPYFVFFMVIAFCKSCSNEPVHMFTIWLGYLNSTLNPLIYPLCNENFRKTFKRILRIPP
Method in brief: (§1)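 Male Hartley guinea-pig cerebellum membranes (washed twice, 35000–35500g) in 50 mM Na/K phosphate, pH 7.5. Tissue (10 mg wet weight) was incubated with 3.8 nM [3H]pyrilamine and 0.1 μM drug for 30 min at 25 °C. Nonspecific binding was set with 1 μM astemizole. Bound ligand was collected by GF/C filtration with three ice-cold washes and counted by liquid scintillation.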

[3] = target: T2, Muscarinic acetylcholine receptor M1 (Rattus norvegicus) (UniProt P08482); test: Binding affinity for Muscarinic acetylcholine receptor M1 from rat striatum, using [3H]quinuclidinyl benzilate as radioligand at 10 uM.
T2 sequence (whole entry): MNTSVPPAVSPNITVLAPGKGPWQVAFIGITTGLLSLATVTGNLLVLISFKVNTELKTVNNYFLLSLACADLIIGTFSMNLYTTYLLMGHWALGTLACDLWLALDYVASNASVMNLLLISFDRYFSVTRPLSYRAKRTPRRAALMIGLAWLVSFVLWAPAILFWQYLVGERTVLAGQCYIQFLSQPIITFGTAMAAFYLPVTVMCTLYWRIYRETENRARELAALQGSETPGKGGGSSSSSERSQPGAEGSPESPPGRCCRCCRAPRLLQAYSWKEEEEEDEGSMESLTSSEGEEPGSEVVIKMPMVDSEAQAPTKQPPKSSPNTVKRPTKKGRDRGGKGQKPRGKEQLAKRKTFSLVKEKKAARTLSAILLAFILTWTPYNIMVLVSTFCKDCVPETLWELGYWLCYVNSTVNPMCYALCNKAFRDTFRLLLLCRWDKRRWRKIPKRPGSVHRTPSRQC
Method in brief: (§2)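 Rat striatum was homogenized in water and diluted to 200 volumes in 50 mM Na/K phosphate, pH 7.4. Nonspecific binding was defined with 1 μM unlabeled dexetimide. Bound ligand was collected by GF/B filtration with three ice-cold buffer washes and counted by scintillation.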

[4] = tested on: Rattus norvegicus; test: The compound at 1 uM was tested in vivo for inhibitory effect on 48-h homologous passive cutaneous anaphylaxis (PCA) in rats administered perorally; assay type: functional; conditions: in the assay text read “at 1 mg/kg” for “at 1 uM”
Method in brief: (§3)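 Male Wistar rats, three per group, received intradermal anti-ovalbumin rat IgE serum (0.05 mL, 1:8 in saline) at two dorsal sites. After 48 h they were challenged iv with 1 mg ovalbumin plus 5 mg Evans blue. Compound was given orally 1 h before challenge. […] ED50 came from responders (>50% inhibition).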

[5] = tested on: Rattus norvegicus; test: The compound was tested in vivo for inhibitory effect on 48-h homologous passive cutaneous anaphylaxis (PCA) in rats administered perorally; assay type: functional; conditions: po; method in brief: as §3
[6] = target: Histamine H1 receptor (Cavia porcellus) (UniProt P31389); test: (§4) The compound was tested in vitro for binding affinity against histamine H1 receptor from guinea pig cerebellum, using [3H]pyrilamine as radioligand at 0.1 uM; assay type: tissue-based; method in brief: as §1
Histamine H1 receptor (Cavia porcellus), sequence (P31389 whole entry): as the sequence (P31389 whole entry) above

[7] = target: T2, Muscarinic acetylcholine receptor M1 (Rattus norvegicus); test: The compound was tested in vitro for binding affinity against muscarinic acetylcholine Muscarinic acetylcholine receptor M1 from rat striatum, using [3H]quinuclidinyl benzilate as radioligand at 10 uM.
Method in brief: as §2, with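 “7.4. Tissue (5 mg wet weight) was incubated with 1.26 nM [3H]quinuclidinyl benzilate for 60 min at 37 °C.” for “7.4.”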

[8] = tested on: Rattus norvegicus; test: The compound at 1 mg/kg was tested in vivo for inhibitory effect on 48-h homologous passive cutaneous anaphylaxis (PCA) in rats administered perorally
[9] = tested on: Rattus norvegicus; test: The compound at 10 uM was tested in vivo for inhibitory effect on 48-h homologous passive cutaneous anaphylaxis (PCA) in rats administered perorally; assay type: functional; conditions: in the assay text read “at 10 mg/kg” for “at 10 uM”; method in brief: as §3
[10] = target: T2, Muscarinic acetylcholine receptor M1 (Rattus norvegicus); test: The compound was tested in vitro for binding affinity Muscarinic acetylcholine receptor M1 from rat striatum, using [3H]quinuclidinyl benzilate as radioligand at 10 uM.
Method in brief: as §2, with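 “7.4. Tissue (5 mg wet weight) was incubated with 1.26 nM [3H]quinuclidinyl benzilate for 60 min at 37 °C.” for “7.4.”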

[11] = target: T1, Histamine H1 receptor; test: as §4; assay type: tissue-based
Method in brief: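 Male Hartley guinea-pig cerebellum membranes (washed twice, 35000–35500g) in 50 mM Na/K phosphate, pH 7.5. Nonspecific binding was set with 1 μM astemizole. Bound ligand was collected by GF/C filtration with three ice-cold washes and counted by liquid scintillation.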

SMILES	inhibition in vivo at 0.03 mg/kg [1] [%]	Ki [2] [nM]	inhibition [3] [%]	ED50 [5] [mg/kg]	ED50 [1] [mg/kg]	also measured
O=C(O)c1ccc2c(c1)/C(=C\CCN1CCSCC1)c1ccccc1CO2	27	7.6	27	–	–	Inhibition [4]: 60%
CN(C)CCC/C=C1\c2ccccc2COc2ccc(C(=O)O)cc21	1.4	6.3	12	1.2	–	–
O=C(O)/C=C/C(=O)O.O=C(O)c1ccc2c(c1)/C(=C/CN1CCOCC1)c1ccccc1CO2	–	–	–	–	–	inhibition [6]: 19%; inhibition [7]: 2%; Inhibition [8]: 12%
CN(C)CC/C=C1\c2ccccc2COc2ccc(CC(=O)O)cc21	–	5.2	-1	0.021	0.0041	–
O=C(O)/C=C/C(=O)O.O=C(O)c1ccc2c(c1)/C(=C\CCN1CCCC1)c1ccccc1CO2	8.7	5	3	–	–	Inhibition [9]: 53%
CN(C)CC/C=C1\c2ccccc2COc2ccc(CCC(=O)O)cc21	–	4.2	5	0.26	0.0064	–
CN1CCN(C/C=C2\c3ccccc3COc3ccc(C(=O)O)cc32)CC1.O=C(O)/C=C/C(=O)O	–	–	–	–	–	inhibition [6]: 0%; inhibition [7]: 2%; Inhibition [8]: 10%
CN(C)CC/C=C1\c2ccccc2COc2ccc(CCO)cc21	–	0.48	72	0.14	0.0059	–
CN(C)CC/C=C1/c2ccccc2COc2ccc(CC(=O)O)cc21.Cl [OLOPATADINE HYDROCHLORIDE]	–	16	3	0.049	0.03	–
CC(C)O.O=C(O)c1ccc2c(c1)/C(=C\CCN1CCOCC1)c1ccccc1CO2	-1	–	–	–	–	inhibition [6]: 24%; inhibition [7]: -2%; Inhibition [4]: 74%
CN(C)CC/C=C(/c1ccccc1)c1cccc(C(=O)O)c1	–	–	4	–	–	inhibition [6]: 10%
CN1CCC(=C2c3ccccc3CC(=O)c3sccc32)CC1 [KETOTIFEN]	–	–	55	4.8	0.009	–
O=C(O)/C=C/C(=O)O.O=C(O)c1ccc2c(c1)/C(=C/CN1CCSCC1)c1ccccc1CO2	–	–	–	–	–	inhibition [6]: 30%; inhibition [7]: 3%; Inhibition [9]: 24%
CN(C)CCC/C=C1/c2ccccc2COc2ccc(CC(=O)O)cc21	60	4.6	2	–	–	Inhibition [4]: 55%
CN1CCN(C/C=C2\c3ccccc3COc3ccc(CC(=O)O)cc32)CC1.O=C(O)/C=C/C(=O)O	–	–	–	–	–	inhibition [6]: 29%; inhibition [7]: 3%; Inhibition [4]: 44%
CN(C)CC/C=C1/c2ccccc2COc2cc(C(=O)O)ccc21	–	24	-1	–	–	Inhibition [8]: 19%
CN(C)CC/C=C1/c2ccccc2COc2ccc(CCC(=O)O)cc21	–	–	–	0.32	0.015	inhibition [10]: 2%; Ki [11]: 15 nM
CN(C)CC/C=C1\c2ccccc2COc2ccc(C(=O)O)cc21.O=C(O)/C=C/C(=O)O	–	4.2	5	0.74	0.021	–
Cc1ccc2c(c1)/C(=C/CCN(C)C)c1ccccc1CO2.O=C(O)/C=C/C(=O)O	–	0.13	–	–	–	Inhibition [4]: 20%
CN(C)CC/C=C1/c2ccccc2COc2ccc(CCO)cc21	–	–	80	0.12	–	Ki [11]: 0.63 nM
CN(C)C/C=C1\c2ccccc2COc2ccc(CC(=O)O)cc21	–	–	–	0.077	0.018	inhibition [10]: 1%; Ki [11]: 11 nM
CN(C)CCSC1c2ccccc2COc2ccc(C(=O)O)cc21.Cl (configuration not stated)	–	14	–	0.92	0.029	inhibition [7]: 7%
CCN(CC)CC/C=C1/c2ccccc2COc2ccc(C(=O)O)cc21.O=C(O)/C=C/C(=O)O	19	10	3	0.12	–	–
CN(C)CC/C=C1/c2ccccc2COc2ccc(/C=C/C(=O)O)cc21.O=C(O)/C=C/C(=O)O	1.1	29	-1	1	–	–
CN(C)CCC/C=C1/c2ccccc2COc2ccc(C(=O)O)cc21	11	–	2	1.2	–	Ki [11]: 5.8 nM
CN(C)CC/C=C1/c2ccccc2COc2ccc(C(=O)O)cc21	–	20	1	0.25	0.053	–
CN(C)C/C=C1\c2ccccc2COc2ccc(C(=O)O)cc21.O=C(O)/C=C/C(=O)O	28	12	-2	–	–	Inhibition [8]: 19%
